Laboratory results published in ChEMBL document CHEMBL3425447, “Discovery of Orally Available Runt-Related Transcription Factor 3 (RUNX3) Modulators for Anticancer Chemotherapy by Epigenetic Activation and Protein Stabilization” (J Med Chem, 2015).

What was measured:
[1] = Metabolic stability in rat liver microsomes assessed as compound remaining at 1 uM after 60 mins by LC-ESI/MS/MS analysis in presence of UDPGA; assay type: ADME; settings: read-out: Stability
How it was run: (§1)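 Rat or human liver microsomes (0.5 mg/ml) incubated with test compound (1 µM) at 37°C for 60 min, with or without NADPH or UDPGA cofactor, n = 2–3. Percent parent remaining quantified by LC-ESI/MS/MS.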

[2] = tested on: ACHN; test: Growth inhibition of human ACHN cells after 5 days by sulforhodamine B assay; assay type: functional; settings: 120 h
[3] = Metabolic stability in mouse liver microsomes assessed as compound remaining at 1 uM after 30 mins byLC-ESI/MS/MS analysis in presence of NADPH; assay type: ADME; settings: read-out: Stability
How it was run: (§2)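 Compound at 1 µM incubated in triplicate with pooled mouse liver microsomes (0.5 mg/ml final) in 0.1 M potassium phosphate, pH 7.4, at 37°C, with or without 1 mM NADPH. Reactions stopped at 0 and 30 min with ice-cold acetonitrile containing internal standard. After centrifugation, supernatant analyzed by LC-ESI/MS/MS; percent remaining from analyte/IS peak-area ratios. Buspirone served as positive control.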

[4] = Metabolic stability in mouse liver microsomes assessed as compound remaining at 1 uM after 30 mins by LC-ESI/MS/MS analysis in absence of NADPH; assay type: ADME; settings: read-out: Stability; how it was run: as §2
[5] = Retention time of the compound by HPLC analysis; assay type: physicochemical
[6] = Metabolic stability in rat liver microsomes assessed as compound remaining at 1 uM after 60 mins by LC-ESI/MS/MS analysis in absence of UDPGA; assay type: ADME; settings: read-out: Stability; how it was run: as §1
[7] = Metabolic stability in rat liver microsomes assessed as compound remaining at 1 uM after 60 mins byLC-ESI/MS/MS analysis in presence of NADPH; assay type: ADME; settings: read-out: Stability; how it was run: as §1
[8] = target: Histone deacetylase; test: Inhibition of HDAC in human HeLa cell nuclear extract using Fluor de Lys as substrate incubated with compound for 30 mins by microtiter-plate reading flourimeter analysis; assay type: protein assay
[9] = tested on: HEK293; test: Induction of myc-tagged RUNX3 acetylation in human HEK293 cells assessed as RUNX3 level at 1 uM after 24 hrs by immunoprecipitation analysis relative to TSA; assay type: functional
How it was run: (§3)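 HEK293 cells (DMEM, 10% FBS) transfected with myc-RUNX3 vector using Lipofectamine 2000. Next day treated at 1 µM for 24 h. Lysates (HEPES pH 7.5, NP-40 buffer) immunoprecipitated with anti-myc antibody and protein G beads at 4°C. Immunoprecipitates western-blotted with anti-acetylated lysine antibody; relative acetylated RUNX3 quantified.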

[10] = Growth inhibition of human PC3 cells after 5 days by sulforhodamine B assay; assay type: functional; settings: PC-3, 120 h
[11] = tested on: HEK293; test: Induction of myc-tagged RUNX3 acetylation in human HEK293 cells assessed as acetylated RUNX3 level at 1 uM after 24 hrs by immunoprecipitation analysis relative to TSA; assay type: functional; how it was run: as §3
[12] = tested on: MDA-MB-231; test: Growth inhibition of human MDA-MB-231 cells after 5 days by sulforhodamine B assay; assay type: functional; settings: MDA-MB-231, 120 h
[13] = Growth inhibition of human HCT15 cells after 5 days by sulforhodamine B assay; assay type: functional; settings: HCT-15, 120 h
[14] = Metabolic stability in rat liver microsomes assessed as compound remaining at 1 uM after 60 mins by LC-ESI/MS/MS analysis in absence of NADPH; assay type: ADME; settings: read-out: Stability; how it was run: as §1
[15] = tested on: NCI-H23; test: Growth inhibition of human NCI-H23 cells after 5 days by sulforhodamine B assay; assay type: functional; settings: NCI-H23, 120 h
[16] = tested on: C2C12; test: Induction of RUNX transcriptional activation in mouse C2C12-6xOSE2 cells at 1 uM after 24 hrs by luciferase reporter assay relative to FGF-2; assay type: functional
How it was run: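 C2C12-6xOSE stable cells grown in DMEM with 10% FBS at 37°C, 5% CO2. Seeded at 1 × 10^4 cells/well; next day treated with compound or FGF-2 (1 µM each). After 24 h, luciferase measured with Bright-Glo. Activity expressed as percent of the FGF-2 positive-control response.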

[17] = Growth inhibition of human NUGC3 cells after 5 days by sulforhodamine B assay; assay type: functional; settings: NUGC-3, 120 h
[18] = Cmax in Sprague-Dawley rat at 10 mg/kg, po by LC-MS/MS analysis; assay type: ADME, organism-based; parameters: dose 10 mg/kg, route oral; settings: in vivo
How it was run: (§4)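 Specific pathogen-free male SD rats (10 weeks, 298–315 g), n = 3 per route, single dose 2 mg/kg i.v. or 10 mg/kg p.o. Oral vehicle DMAC/Vitamin E TPGS 80/25% solutol HS 15 (10/10/80); dosing volumes 5 (i.v.) and 10 ml/kg (p.o.). Plasma precipitated with acetonitrile containing carbamazepine internal standard, LC-MS/MS. Noncompartmental analysis of mean profiles; linear-trapezoidal AUC (oral 0–5 h, i.v. to infinity).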

[19] = tested on: NCI-H460; test: Induction of RUNX3 mRNA expression in human NCI-H460 cells after 24 hrs by RT-PCR analysis; assay type: functional, cell-based
How it was run: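 NCI-H460 cells in RPMI1640 with 10% FBS were plated and treated the following day. After 24 h, total RNA extracted and 1 µg reverse-transcribed. RUNX3 cDNA amplified with specific primers, run on a 1.5% agarose gel and stained with ethidium bromide. GAPDH served as internal control; SNU16 gastric cells served as positive-control line.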

[20] = Terminal half life in Sprague-Dawley rat at 2 mg/kg, iv by LC-MS/MS analysis; assay type: ADME, organism-based; parameters: dose 2 mg/kg, route intravenous; settings: in vivo, read-out: beta t1/2 (converted); how it was run: as §4
[21] = Oral bioavailability in Sprague-Dawley rat at 10 mg/kg by LC-MS/MS analysis; assay type: ADME, organism-based; settings: in vivo; how it was run: as §4
[22] = Metabolic stability in human liver microsomes assessed as compound remaining at 1 uM after 60 mins by LC-ESI/MS/MS analysis in absence of UDPGA; assay type: ADME; settings: read-out: Stability; how it was run: as §1
[23] = Metabolic stability in human liver microsomes assessed as compound remaining at 1 uM after 60 mins byLC-ESI/MS/MS analysis in presence of UDPGA; assay type: ADME; settings: read-out: Stability; how it was run: as §1
[24] = tested on: NCI-H460; test: Antitumor activity against human NCI-H460 cells xenografted in BALB/c nude mouse assessed as reduction in tumor weight at 20 mg/kg, po administered daily for 2 weeks measured every 2 or 3 days for 14 days; assay type: functional
How it was run: (§5)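 Female SPF BALB/c nude mice, 6 weeks old, injected subcutaneously in the flank with NCI-H460 cells (3 × 10^7/animal). At tumor volume 50–80 mm3, randomized four per group. Dosed orally at 20 mg/kg in 10% DMAC/10% Tween 80 in saline, daily for two weeks, versus vehicle control. Tumor length and width measured by caliper three times weekly; body weight monitored.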

[25] = AUC (0 to 5 hrs) in Sprague-Dawley rat at 10 mg/kg, po by LC-MS/MS analysis; assay type: ADME, organism-based; parameters: dose 10 mg/kg, route oral; settings: plasma; how it was run: as §4
[26] = Metabolic stability in human liver microsomes assessed as compound remaining at 1 uM after 60 mins byLC-ESI/MS/MS analysis in presence of NADPH; assay type: ADME; settings: read-out: Stability; how it was run: as §1
[27] = Terminal half life in Sprague-Dawley rat at 10 mg/kg, po by LC-MS/MS analysis; assay type: ADME, organism-based; parameters: dose 10 mg/kg, route oral; settings: in vivo, read-out: beta t1/2 (converted); how it was run: as §4
[28] = Metabolic stability in human liver microsomes assessed as compound remaining at 1 uM after 60 mins by LC-ESI/MS/MS analysis in absence of NADPH; assay type: ADME; settings: read-out: Stability; how it was run: as §1
[29] = tested on: Mus musculus; test: Toxicity against BALB/c nude mouse xenografted with human NCI-H460 cells assessed as body weight loss at 20 mg/kg, po administered daily for 2 weeks; assay type: organism-based; parameters: dose 20 mg/kg, route oral; settings: in vivo, 336 h; how it was run: as §5
[30] = Clearance in Sprague-Dawley rat at 2 mg/kg, iv by LC-MS/MS analysis; assay type: ADME, organism-based; parameters: dose 2 mg/kg, route intravenous; settings: in vivo; how it was run: as §4
[31] = Tmax in Sprague-Dawley rat at 10 mg/kg, po by LC-MS/MS analysis; assay type: ADME, organism-based; parameters: dose 10 mg/kg, route oral; settings: in vivo; how it was run: as §4
[32] = Volume of distribution at steady state in Sprague-Dawley rat at 2 mg/kg, iv by LC-MS/MS analysis; assay type: ADME, organism-based; parameters: dose 2 mg/kg, route intravenous; settings: in vivo, read-out: Vdss; how it was run: as §4
[33] = AUC(0 to infinity) in Sprague-Dawley rat at 2 mg/kg, iv by LC-MS/MS analysis; assay type: ADME, organism-based; parameters: time infinity, dose 2 mg/kg, route intravenous; settings: plasma

COc1cccc(CCCn2cccc(/C=C/C(=O)NO)c2=O)c1
remaining at 1 h, 1 µM [1]: 45.7% | GI50 [2]: 760 nM | remaining at 0.5 h, 1 µM [3]: 88.4% | remaining at 0.5 h, 1 µM [4]: 110% | Retention_time [5]: 11.335 min | remaining at 1 h, 1 µM [6]: 81.3% | remaining at 1 h, 1 µM [7]: 72.7% | IC50 [8]: 30 nM | fold change (FC) [9]: 1.1 | GI50 [10]: 700 nM | fold change (FC) [11]: 0.8 | GI50 [12]: 720 nM | GI50 [13]: 1590 nM | remaining at 1 h, 1 µM [14]: 116% | GI50 [15]: 870 nM | Activity [16]: 142.1% | GI50 [17]: 1050 nM

O=C(/C=C/c1cccn(Cc2ccc3ccccc3n2)c1=O)NO
Cmax [18]: 142 ng/mL | remaining at 1 h, 1 µM [1]: 72.4% | Activity [19]: Dose-dependent effect | half-life [20]: 4.4 h | GI50 [2]: 250 nM | remaining at 0.5 h, 1 µM [3]: 90.3% | bioavailability [21]: 48.7% | remaining at 0.5 h, 1 µM [4]: 100% | Retention_time [5]: 9.606 min | remaining at 1 h, 1 µM [22]: 95.2% | remaining at 1 h, 1 µM [23]: 99.7% | inhibition in vivo at 20 mg/kg [24]: 45.7% | AUC(0-t) at 4 h [25]: 863 ng·h/mL | remaining at 1 h, 1 µM [6]: 88.9% | remaining at 1 h, 1 µM [7]: 83.5% | remaining at 1 h, 1 µM [26]: 75.5% | half-life [27]: 10.3 h | remaining at 1 h, 1 µM [28]: 74.7% | Activity [29]: Non-toxic | IC50 [8]: 30 nM | fold change (FC) [9]: 29.3 | clearance [30]: 93.3 mL/min/kg | GI50 [10]: 490 nM | fold change (FC) [11]: 77.5 | GI50 [12]: 100 nM | GI50 [13]: 380 nM | remaining at 1 h, 1 µM [14]: 92% | GI50 [15]: 130 nM | Activity [16]: 687.5% | Tmax [31]: 0.67 h | GI50 [17]: 710 nM | Vd [32]: 14 L/kg | AUC(0-inf) [33]: 354 ng·h/mL

O=C(CCC1=CCN(Cc2ccc(Br)cc2)C1=O)NO
inhibition in vivo at 20 mg/kg [24]: 37.9%

CCOc1ccccc1CCCn1cccc(/C=C/C(=O)NO)c1=O
GI50 [2]: 320 nM | remaining at 0.5 h, 1 µM [3]: 31.5% | remaining at 0.5 h, 1 µM [4]: 104% | Retention_time [5]: 12.367 min | IC50 [8]: 50 nM | fold change (FC) [9]: 13.7 | GI50 [10]: 180 nM | fold change (FC) [11]: 37.2 | GI50 [12]: 560 nM | GI50 [13]: 660 nM | GI50 [15]: 460 nM | Activity [16]: 105.5% | GI50 [17]: 470 nM
